This is an account of results in ChEMBL document CHEMBL2203212, “Peptides and Pseudopeptides as SIRT6 Deacetylation Inhibitors” (ACS Med Chem Lett, 2012).

Activity calls are given as the source filed them. No cut-off for these calls is given here. Square brackets hold non-standard residues; d marks the D form. Peptide text beside a SMILES is read from it. Lys(Thioacetyl) = CC(=S)NCCCC[C@H](N)C(=O)O

Assay [1] deals with T1, NAD-dependent protein deacylase sirtuin-6 (Homo sapiens, UniProt Q8N6T7). Nature of the assay: Inhibition of human recombinant SIRT6 assessed as 7-amino-4-methylcoumarin labelled Arg-His-Lys-Lys(epsilon-acetyl) substrate deacetylation at 200 uM after 90 mins by Fluor-de-Lys assay. In outline: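 Single-point screen at 200 μM in a commercial in vitro SIRT6 deacetylation activity kit with Fluor de Lys fluorescence read-out, reported as percent inhibition of deacetylation.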

For assay [2], the target named is T1, NAD-dependent protein deacylase sirtuin-6. The experiment in a line: Inhibition of N-terminal His-tagged human recombinant SIRT6 (13 to 308) expressed in Escherichia coli Rosetta2 cells assessed as FdL-1 peptide substrate deacetylation at 100 uM after 45 mins by Fluor-de-Lys assay.
Assay [3] shares this target. Nature of the assay: Inhibition of human recombinant SIRT6 assessed as 7-amino-4-methylcoumarin labelled Arg-His-Lys-Lys(epsilon-acetyl) substrate deacetylation after 90 mins by Fluor-de-Lys assay. In outline:
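Commercial in vitro SIRT6 deacetylation kit with Fluor de Lys read-out. The IC50 was determined in two separate runs, each in triplicate, and reported as the average of the six measurements.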

T1 sequence (Q8N6T7 whole entry): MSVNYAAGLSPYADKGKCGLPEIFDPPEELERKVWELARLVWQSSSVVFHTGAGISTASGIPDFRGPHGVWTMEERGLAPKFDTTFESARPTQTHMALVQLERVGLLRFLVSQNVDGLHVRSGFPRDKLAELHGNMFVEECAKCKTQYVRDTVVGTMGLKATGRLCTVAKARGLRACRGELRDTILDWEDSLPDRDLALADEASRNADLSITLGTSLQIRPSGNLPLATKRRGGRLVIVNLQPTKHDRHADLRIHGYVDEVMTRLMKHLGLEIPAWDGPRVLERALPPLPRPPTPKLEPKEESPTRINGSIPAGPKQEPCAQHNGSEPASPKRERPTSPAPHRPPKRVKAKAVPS

As to `CC(=S)NCCCC[C@H](NC(=O)CCc1ccccc1)C(=O)N[C@@H](C)C(=O)O`, the inhibition result in assay [1] is “Active”. Same read-out and setting: the figure for `CC(=O)N[C@@H](C)C(=O)N[C@@H](CCCCNC(=O)C=C(C)C)C(=O)N[C@@H](C)C(=O)O` is 26%. In the case of `Nc1cc2c(nc3c4ccccc4c(N)cc3[n+]2-c2cccc3ccccc23)c2ccccc12`, the inhibition in assay [2] is 25%. In the case of `CSCC[C@H](NC(=O)[C@H](CC(C)C)NC(=O)[C@H](CCCCNC(C)=S)NC(=O)[C@H](CCCCN)NC(=O)[C@H](C)N)C(=O)O` (H-AK[Lys(Thioacetyl)]LM-OH), the IC50 in assay [3] was determined as 47 µM. The inhibition in assay [1] came out at 91%. On to `CC(=S)NCCCC[C@H](NC(=O)OCc1ccccc1)C(=O)Nc1ccccc1`, for which, in assay [1], the inhibition was 36%. Consider `O=C1c2ccccc2C(=O)c2c1ccc(N1C(=O)c3ccccc3C1=O)c2-c1c(N2C(=O)c3ccccc3C2=O)ccc2c1C(=O)c1ccccc1C2=O`, for which the inhibition in assay [2] stood at 25%. Consider `CC(=[Se])NCCCC[C@H](NC(=O)OCc1ccccc1)C(=O)Nc1ccccc1`, for which the IC50 in assay [3] was found to be 285 µM. Besides, the inhibition in assay [1] stood at 62%.

In the case of `CSCC[C@H](NC(=O)[C@@H](NC(=O)[C@H](CCCCNC(C)=S)NC(=O)[C@H](CC(=O)O)NC(=O)[C@@H](N)CO)[C@@H](C)O)C(=O)O` (H-SD[Lys(Thioacetyl)]TM-OH), the inhibition in assay [1] amounted to 35%.

As to `O=C(C[n+]1ccc2ccccc2c1)c1ccc2ccc3ccccc3c2c1`, the inhibition in assay [2] came out at 25%. Take `CSCC[C@H](NC(=O)[C@H](CC(C)C)NC(=O)[C@H](CCCCNC(C)=S)NC(=O)[C@H](CCCCN)NC(=O)[C@@H](N)Cc1cnc[nH]1)C(=O)O` (H-HK[Lys(Thioacetyl)]LM-OH): the IC50 in assay [3] amounted to 78 µM. Moreover, the inhibition in assay [1] turned out to be 62%. Take `O=C1c2ccccc2C(=O)c2c(Nc3cc4c5c(ccc6c7ccc8c9c(cc(Nc%10cccc%11c%10C(=O)c%10ccccc%10C%11=O)c(c3c56)c97)-c3ccccc3C8=O)C(=O)c3ccccc3-4)cccc21`: the inhibition in assay [2] came to 25%. On to `CC(=O)N[C@@H](C)C(=O)N[C@@H](CCCCNC(C)=S)C(=O)N[C@@H](C)C(=O)O`, for which the inhibition in assay [1] was determined as 54%. Take `Nc1cc2c(nc3c4ccccc4ccc3[n+]2-c2cccc3ccccc23)c2ccccc12`: the inhibition in assay [2] turned out to be 25%. Consider `CC(=S)NCCCC[C@H](NC(=O)[C@@H]1CCCN(C(=O)OC(C)(C)C)C1)C(=O)N[C@@H](C)C(=O)O`, for which the inhibition entry in assay [1] is “Active”.

Take `CC(=O)N[C@@H](C)C(=O)N[C@@H](CCCCNC(=O)CC(C)C)C(=O)N[C@@H](C)C(=O)O`: the inhibition result in assay [1] was “Active”. For `CC(=O)N[C@@H](C)C(=O)N[C@@H](CCCCNC(=S)CC(C)C)C(=O)N[C@@H](C)C(=O)O`, in assay [1], the inhibition result was “Active”. For the compound `CC(=S)NCCCC[C@H](NC(=O)OCc1ccccc1)C(=O)NC1CCCCC1`, the inhibition entry in assay [1] is “Active”. As for `CN1C[C@H](C(=O)N[C@]2(C)O[C@@]3(O)[C@@H]4CCCN4C(=O)[C@H](Cc4ccccc4)N3C2=O)C=C2c3cccc4[nH]cc(c34)C[C@H]21`, the inhibition in assay [2] amounted to 25%.
